Converted amounts (≈) assume the structure as drawn. The source made the active and inactive calls. The rule behind the calls is not given here.
Key:
RAW264.7 = experiment: Cytotoxicity against mouse RAW264.7 cells after 8 hrs by MTT assay; assay type: cell-based; conditions: RAW264.7, 8 h
Method in brief: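 RAW 264.7 cells at 2.5 × 10⁴/well, at least 6 wells per group, left overnight. Treated in 5% FBS DMEM with agents in DMSO (0.1% final) for 8 h. Then 0.5 mg/ml MTT for 1 h at 37°C, dye dissolved in DMSO, A570 read. Viability taken as % of vehicle control; IC50 from the dose-response.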

Francisella novicida [1] = experiment: Antibacterial activity against Francisella novicida infected in mouse RAW264.7 cells after 24 hrs by broth microdilution method; assay type: functional, Francisella tularensis subsp. novicida; conditions: Francisella tularensis
Method in brief: (§1)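 F. novicida U112 grown overnight on chocolate agar, suspended in PBS and diluted to 5 × 10⁵ CFU/ml in TSB with 0.025% iron(III) pyrophosphate and 0.1% cysteine HCl. CLSI broth microdilution in triplicate, 1 to 64 μg/ml, 37°C for 24 h. MIC was the lowest concentration with no visible growth.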

Francisella tularensis [2] = experiment: Antibacterial activity against Francisella tularensis SchuS4 infected in mouse RAW264.7 cells at 64 ug/ml after 24 hrs by broth microdilution method; assay type: functional, cell-based
Francisella tularensis [3] = experiment: Antibacterial activity against Francisella tularensis LVS infected in mouse RAW264.7 cells after 48 hrs by broth microdilution method; assay type: functional
[4] = Selectivity index, ratio of IC50 for mouse RAW264.7 cells to MIC for Francisella novicida; assay type: functional
Francisella novicida [5] = experiment: Antibacterial activity against Francisella novicida infected in mouse RAW264.7 cells at 64 ug/ml after 24 hrs by broth microdilution method; assay type: functional, cell-based; conditions: Francisella tularensis subsp. novicida; method in brief: as §1
Francisella tularensis [6] = experiment: Antibacterial activity against Francisella tularensis LVS infected in mouse RAW264.7 cells at 64 ug/ml after 48 hrs by broth microdilution method; assay type: functional, cell-based
Escherichia coli = experiment: Antibacterial activity against Escherichia coli ATCC 25922 infected in mouse RAW264.7 cells at 64 ug/ml after 24 to 48 hrs by broth microdilution method; assay type: functional, organism-based
Salmonella typhimurium = experiment: Antibacterial activity against Salmonella enterica serovar Typhimurium ATCC 14028 infected in mouse RAW264.7 cells at 64 ug/ml after 24 to 48 hrs by broth microdilution method; assay type: functional, organism-based; conditions: Salmonella enterica subsp. enterica serovar Typhimurium
Francisella novicida [7] = experiment: Antibacterial activity against Francisella novicida infected in mouse RAW264.7 cells at 64 ug/ml after 24 hrs by broth microdilution method in presence of 10% human serum albumin; assay type: functional, cell-based; conditions: Francisella tularensis subsp. novicida
Francisella tularensis [8] = experiment: Antibacterial activity against Francisella tularensis SchuS4 infected in human THP1 cells at 4 ug/ml after 24 hrs by broth microdilution method; assay type: functional, cell-based; conditions: THP-1
Francisella novicida [9] = experiment: Antibacterial activity against Francisella novicida infected in mouse RAW264.7 cells at 64 ug/ml after 24 hrs by broth microdilution method in presence of 80% fetal bovine serum; assay type: functional, cell-based; conditions: Francisella tularensis subsp. novicida
Method in brief: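 Broth contained 0, 10, 50 or 80% human AB serum (not albumin) or FBS to probe protein binding. NE means no effect at 64 μg/ml.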

Francisella tularensis [10] = experiment: Antibacterial activity against Francisella tularensis SchuS4 infected in mouse RAW264.7 cells after 24 hrs by broth microdilution method; assay type: functional; conditions: SchuS4, 24 h
Francisella novicida [11] = experiment: Antibacterial activity against Francisella novicida infected in mouse RAW264.7 cells at 64 ug/ml after 24 hrs by broth microdilution method in presence of 50% human serum albumin; assay type: functional, cell-based; conditions: Francisella tularensis subsp. novicida
Francisella novicida [12] = experiment: Antibacterial activity against Francisella novicida infected in mouse RAW264.7 cells at 64 ug/ml after 24 hrs by broth microdilution method in presence of 80% human serum albumin; assay type: functional, cell-based; conditions: Francisella tularensis subsp. novicida

| Compound | MIC (Francisella novicida [1]) | MIC (Francisella tularensis [3]) | Activity (Francisella novicida [5]) | Activity (Francisella tularensis [6]) | also measured |
| --- | --- | --- | --- | --- | --- |
| Nc1ccc(-n2nc(C(F)(F)F)cc2-c2ccc(-c3ccc(Br)cc3)cc2)cc1 | 4 µg/mL (≈ 8.73 µM) | 4 µg/mL (≈ 8.73 µM) |  |  | IC50 (RAW264.7): 46 µg/mL (≈ 100 µM); Activity (Francisella tularensis [2]): Active; Ratio [4]: 11.5 |
| Nc1ccc(-n2nc(C(F)(F)F)cc2-c2ccc(-c3cc(Cl)c(Cl)cc3Cl)cc2)cc1 |  | 4 µg/mL (≈ 8.29 µM) | inactive |  |  |
| Nc1ccc(-n2nc(C(F)(F)F)cc2-c2cccc3ccccc23)cc1 | 16 µg/mL (≈ 45.3 µM) | 8 µg/mL (≈ 22.6 µM) |  |  |  |
| CCCCc1ccc(-c2cc(C(F)(F)F)nn2-c2ccc(C(N)=O)cc2)cc1 | 16 µg/mL (≈ 41.3 µM) | 8 µg/mL (≈ 20.7 µM) |  |  |  |
| NC(=O)c1ccc(-n2nc(C(F)(F)F)cc2-c2ccc(-c3cc(Cl)cc(Cl)c3)cc2)cc1 | 16 µg/mL (≈ 33.6 µM) | 4 µg/mL (≈ 8.4 µM) |  |  |  |
| NC(=O)c1ccc(-n2nc(C(F)(F)F)cc2-c2ccc(-c3ccc(Cl)cc3)cc2)cc1 | 4 µg/mL (≈ 9.05 µM) | 2 µg/mL (≈ 4.53 µM) |  |  | IC50 (RAW264.7): 9 µg/mL (≈ 20.4 µM); Ratio [4]: 2.3 |
| FC(F)(F)c1cc(-c2ccc3ccc4ccccc4c3c2)n(-c2ccccc2)n1 |  |  | inactive | inactive |  |
| Nc1ccc(-n2nc(C(F)(F)F)cc2-c2ccc(-c3ccccc3)cc2)cc1 | 4 µg/mL (≈ 10.5 µM) | 4 µg/mL (≈ 10.5 µM) |  |  | IC50 (RAW264.7): 15 µg/mL (≈ 39.5 µM); Ratio [4]: 3.8 |
| CS(=O)(=O)c1ccc(-n2nc(C(F)(F)F)cc2-c2ccc(F)cc2)cc1 |  |  | inactive | inactive |  |
| NC(=O)c1ccc(-n2nc(C(F)(F)F)cc2-c2ccc(-c3ccc(C(F)(F)F)cc3)cc2)cc1 |  |  | inactive | inactive |  |
| Cc1cc(C)cc(-c2ccc(-c3cc(C(F)(F)F)nn3-c3ccc(C(N)=O)cc3)cc2)c1 |  |  | inactive | inactive |  |
| NS(=O)(=O)c1ccc(-n2nc(C(F)(F)F)cc2-c2ccc(-c3cc(Cl)c(Cl)cc3Cl)cc2)cc1 | 2 µg/mL (≈ 3.66 µM) | 1 µg/mL (≈ 1.83 µM) |  |  | IC50 (RAW264.7): 2.4 µg/mL (≈ 4.39 µM); Ratio [4]: 1.2 |
| NC(=O)c1ccc(-n2nc(C(F)(F)F)cc2-c2c3ccccc3cc3ccccc23)cc1 | 16 µg/mL (≈ 37.1 µM) | 16 µg/mL (≈ 37.1 µM) |  |  |  |
| Cc1ccc(-c2ccc(-c3cc(C(F)(F)F)nn3-c3ccc(C(N)=O)cc3)cc2)cc1 | 8 µg/mL (≈ 19 µM) | 8 µg/mL (≈ 19 µM) |  |  |  |
| NC(=O)c1ccc(-n2nc(C(F)(F)F)cc2-c2ccc(-c3ccccc3)cc2)cc1 | 16 µg/mL (≈ 39.3 µM) | 8 µg/mL (≈ 19.6 µM) |  |  |  |
| CC(C)(C)c1ccc(-c2ccc(-c3cc(C(F)(F)F)nn3-c3ccc(C(N)=O)cc3)cc2)cc1 |  |  | inactive | inactive |  |
| NS(=O)(=O)c1ccc(-n2nc(C(F)(F)F)cc2-c2ccc(-c3ccc(Cl)cc3)cc2)cc1 | 4 µg/mL (≈ 8.37 µM) | 4 µg/mL (≈ 8.37 µM) |  |  | IC50 (RAW264.7): 4.8 µg/mL (≈ 10 µM); Ratio [4]: 1.2 |
| CS(=O)(=O)c1ccc(C2=C(c3ccccc3)C(=O)OC2)cc1 [ROFECOXIB] |  |  | inactive | inactive | Activity (Escherichia coli): inactive; Activity (Salmonella typhimurium): inactive; Activity (Francisella tularensis [2]): inactive |
| NS(=O)(=O)c1ccc(-n2nc(C(F)(F)F)cc2-c2cccc3ccccc23)cc1 | 16 µg/mL (≈ 38.3 µM) | 8 µg/mL (≈ 19.2 µM) |  |  |  |
| Cc1ccc(-c2cc(C(F)(F)F)nn2-c2ccc(S(N)(=O)=O)cc2)cc1 [CELECOXIB] | 32 µg/mL (≈ 83.9 µM) | 16 µg/mL (≈ 42 µM) |  |  | Activity (Francisella novicida [7]): inactive; Activity (Francisella tularensis [8]): inactive; IC50 (RAW264.7): 17 µg/mL (≈ 44.6 µM); Activity (Escherichia coli): inactive; Activity (Francisella novicida [9]): inactive; Activity (Salmonella typhimurium): inactive; MIC (Francisella tularensis [10]): 16 µg/mL (≈ 42 µM); Activity (Francisella novicida [11]): inactive; Ratio [4]: 0.5; Activity (Francisella novicida [12]): inactive |
| Cc1ccc(-c2ccc(-c3cc(C(F)(F)F)nn3-c3ccc(S(C)(=O)=O)cc3)cc2)cc1 |  |  | inactive | inactive |  |
| COc1ccc2cc(-c3cc(C(F)(F)F)nn3-c3ccc(N)cc3)ccc2c1 | 16 µg/mL (≈ 41.7 µM) | 16 µg/mL (≈ 41.7 µM) |  |  |  |
| CCCCc1ccc(-c2ccc(-c3cc(C(F)(F)F)nn3-c3ccc(C(N)=O)cc3)cc2)cc1 |  |  | inactive | inactive |  |
